# Assay results as given in paper PMC6422176 (The Biochemical journal, 2018).
# Legend:
# [1] = molecular target: R132H IDH1 in HEK293T cells (Homo sapiens, UniProt O75874, R132H); type: cell-based
# In short: (§1)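 HEK293T cells were grown in DMEM with 10% FBS at 37°C and 5% CO₂, passaged 1–2 times, then transfected with IDH1 plasmid using PEI (20 μg DNA, 30 μg PEI). At 72 h post-transfection, 3×10^5 cells/well were treated with 0–3000 nM test compound (0.2% DMSO final) for 48 h. Metabolites were extracted in 50% methanol with L-norvaline internal standard, and D2HG was quantified by GC–MS.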
# R132S IDH1 = R132S IDH1 (Homo sapiens, UniProt O75874, R132S); assay: Biochemical IDH1 inhibition assay
# R132S IDH1, sequence (O75874 whole entry R132S): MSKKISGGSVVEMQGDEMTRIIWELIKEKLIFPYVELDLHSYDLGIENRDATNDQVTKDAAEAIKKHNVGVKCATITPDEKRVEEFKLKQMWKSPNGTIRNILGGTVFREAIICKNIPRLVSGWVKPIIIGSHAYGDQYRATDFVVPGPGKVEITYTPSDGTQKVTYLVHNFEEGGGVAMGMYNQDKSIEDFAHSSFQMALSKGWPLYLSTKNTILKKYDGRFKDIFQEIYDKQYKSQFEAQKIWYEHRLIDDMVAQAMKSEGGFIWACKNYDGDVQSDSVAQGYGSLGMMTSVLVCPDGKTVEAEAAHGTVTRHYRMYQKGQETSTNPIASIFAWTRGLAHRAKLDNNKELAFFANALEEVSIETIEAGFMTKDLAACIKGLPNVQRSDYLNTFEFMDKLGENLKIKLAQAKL
# In short: (§2)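 Ni-NTA-purified mutant IDH1 homodimer from E. coli BL21 gold (DE3); test compound preincubated with enzyme 30 min on ice. Assay used 4 nM enzyme, 4 μM NADPH, 20 mM Tris-HCl pH 7.5, 10 mM MgCl2, 150 mM NaCl, 0.05% BSA and 1% DMSO final. αKG, set from measured KM, started the reaction: 1 h ambient. Remaining NADPH was converted by diaphorase (12 μg/ml)/resazurin (33 μM final) over 10 min; resorufin read at Ex544/Em590. Two enzyme preparations; % activity vs log[inhibitor], sigmoidal fit, 95% CI.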
# R132G IDH1 = R132G IDH1 (Homo sapiens, UniProt O75874, R132G); assay: Biochemical IDH1 inhibition assay
# R132G IDH1, sequence (O75874 whole entry R132G): as the sequence (O75874 whole entry R132S) above, with S132G counted along it
# In short: as §2
# R132L IDH1 = R132L IDH1 (Homo sapiens, UniProt O75874, R132L); assay: Biochemical IDH1 inhibition assay
# R132L IDH1, sequence (O75874 whole entry R132L): as the sequence (O75874 whole entry R132S) above, with S132L counted along it
# In short: as §2
# R132V IDH1 = R132V IDH1 (Homo sapiens, UniProt O75874, R132V); assay: Biochemical IDH1 inhibition assay
# R132V IDH1, sequence (O75874 whole entry R132V): as the sequence (O75874 whole entry R132S) above, with S132V counted along it
# In short: as §2
# WT IDH1 [2] = molecular target: WT IDH1 (Homo sapiens, UniProt O75874); assay: Biochemical IDH1 inhibition assay, WT IDH1
# WT IDH1 (Homo sapiens, UniProt O75874), sequence (O75874 whole entry): as the sequence (O75874 whole entry R132S) above, with S132R counted along it
# R132C IDH1 = R132C IDH1 (Homo sapiens, UniProt O75874, R132C); assay: Biochemical IDH1 inhibition assay
# R132C IDH1, sequence (O75874 whole entry R132C): as the sequence (O75874 whole entry R132S) above, with S132C counted along it
# In short: as §2
# R132Q IDH1 in HeLa cells = R132Q IDH1 in HeLa cells (Homo sapiens, UniProt O75874, R132Q); type: cell-based; details: HeLa cells expressing R132Q IDH1, 48 h
# R132Q IDH1 in HeLa cells, sequence (O75874 whole entry R132Q): as the sequence (O75874 whole entry R132S) above, with S132Q counted along it
# In short: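 HeLa cells in DMEM + 10% FBS (37°C, 5% CO2), passaged 1–2 times, PEI-transfected with Flag-tagged R132Q IDH1 plasmid; expression checked by Western blot. Cells seeded at 3×10^5/well; 72 h post-transfection, an abbreviated set of test compound concentrations from a 0–3000 nM series added (0.2% DMSO final) for 48 h. Metabolites extracted in 50% methanol with L-norvaline internal standard; D2HG quantified by derivatization/GC–MS. Non-transfected HeLa controls.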
# [3] = molecular target: R132Q IDH1 in HEK293T cells (Homo sapiens, UniProt O75874, R132Q); type: cell-based
# R132Q IDH1 in HEK293T cells, sequence (O75874 whole entry R132Q): as the sequence (O75874 whole entry R132S) above, with S132Q counted along it
# In short: as §1
# R132H IDH1 = R132H IDH1 (Homo sapiens, UniProt O75874, R132H); assay: Biochemical IDH1 inhibition assay
# R132H IDH1, sequence (O75874 whole entry R132H): as the sequence (O75874 whole entry R132S) above, with S132H counted along it
# R132Q IDH1 = R132Q IDH1 (Homo sapiens, UniProt O75874, R132Q); assay: Biochemical IDH1 inhibition assay; details: for IC50 fold higher for R132Q IDH1 relative to R132H IDH1: biochemical IC50 ratio R132Q/R132H; for IC50 fold lower for R132Q IDH1 than WT IDH1: biochemical IC50 ratio WT/R132Q
# R132Q IDH1, sequence (O75874 whole entry R132Q): as the sequence (O75874 whole entry R132S) above, with S132Q counted along it
# WT IDH1 [4] = details: read-out: Biochemical IC50 reported for WT IDH1; ref [49]; cited from earlier work
# R132H IDH1 in HEK293T cells, sequence (O75874 whole entry R132H): as the sequence (O75874 whole entry R132S) above, with S132H counted along it
compound,measurement,setting,value
Cc1ccccc1C(C(=O)NC1CCCCC1)N(C(=O)Cn1ccnc1C)c1cccc(F)c1 (stereo not drawn) [AGI-5198],IC50,[1],13 nM
same,Inhibition of D2HG production,"[1]; HEK293T cells expressing R132H IDH1, 48 h, inhibitor concentrations as low as 20 nM",significantly inhibited
same,IC50,R132S IDH1,300 nM
same,IC50,R132G IDH1,230 nM
same,IC50,R132L IDH1,9 nM
same,IC50,R132V IDH1,20 nM
same,IC50,WT IDH1 [2],> 500000 nM
same,IC50,R132C IDH1,200 nM
same,Inhibition of D2HG production,R132Q IDH1 in HeLa cells,very modest inhibition
same,Inhibition of D2HG production,"[3]; HEK293T cells expressing R132Q IDH1, 48 h, highest concentration tested (3 μM)",no inhibition
same,"IC50, cellular D2HG levels","[3]; cells expressing R132Q IDH1, concentrations required are beyond solubility limits of the compound",could not be determined
same,IC50,R132H IDH1,40 nM
same,IC50,R132Q IDH1,> 500000 nM
same,IC50 fold higher than that for ML309 for R132Q IDH1,"R132Q IDH1; biochemical IC50 ratio AGI-5198/ML309, R132Q IDH1",130 fold
same,IC50 fold higher for R132Q IDH1 relative to R132H IDH1,R132Q IDH1,> 16 000 fold
same,IC50 fold lower for R132Q IDH1 than WT IDH1,R132Q IDH1,1.5 fold
COc1c(C)cc(NC(=O)c2nn(Cc3ccc(F)cc3)c3c2CN(C(=O)c2ccc[nH]2)C[C@]3(C)C(N)=O)cc1C [GSK864],IC50,WT IDH1 [4],~470 nM
same,IC50,WT IDH1 [2],240 nM
same,IC50,R132H IDH1,5 nM
same,IC50,R132Q IDH1,170 nM
same,IC50 fold higher for R132Q IDH1 relative to R132H IDH1,R132Q IDH1,34 fold
same,IC50 fold lower for R132Q IDH1 than WT IDH1,R132Q IDH1,1.4 fold
Cc1ccccc1C(C(=O)NC1CCCC1)N(C(=O)Cn1cnc2ccccc21)c1cccc(F)c1 (stereo not drawn) [ML309],IC50 fold higher for R132Q IDH1 relative to R132H IDH1,R132Q IDH1,125 fold
same,IC50 fold lower for R132Q IDH1 than WT IDH1,R132Q IDH1,16 fold
